Calls of active or inactive are those of the source. No cut-off for these calls is given here.
Tests used:
[1] = target: T1, Free fatty acid receptor 1 (Homo sapiens, UniProt O14842); experiment: Agonist activity at GPR40 expressed in CHO cells by FLIPR assay; type: functional, cell-based
Outline: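 CHO-K1 cells stably transfected with hGPR40 (pCDN vector), seeded and grown 48 h, loaded 1 h with Fluo-4AM in 10 mM Hepes/Ca²⁺/2.5 mM probenecid HBSS pH 7.5, washed thrice, held at 37 °C. FlexStation calcium flux read as fold over control. EC50 from dose–response curves; efficacy as % of maximal linoleic acid response. Mock-transfected CHO-K1 run in parallel.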

[2] = target: T1, Free fatty acid receptor 1; experiment: Agonist activity at GPR40; type: functional
[3] = target: T1, Free fatty acid receptor 1; experiment: Agonist activity at human GPR40 expressed in CHOK1 cells assessed as effect on calcium flux at 10 uM by fluorescence assay; type: functional, cell-based; settings: CHO-K1
Outline: (§1)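 CHO K1 cells stably transfected with hGPR40 (vector pCDN), seeded 10,000 cells/well on poly-D-lysine plates, 48 h culture; loaded 1 h with 2.5 µM Fluo-4AM in 10 mM Hepes, 2.5 mM probenecid, HBSS pH 7.5, washed thrice, 37 °C; Ca²⁺ flux read on FlexStation as fold over control; mock-transfected CHO K1 cells run in parallel for specificity.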

[4] = target: T1, Free fatty acid receptor 1; experiment: Activity at human GPR40 expressed in CHOK1 cells assessed as inhibition of linoleic acid-induced calcium flux by fluorescence assay; type: functional, cell-based; settings: CHO-K1
[5] = target: T1, Free fatty acid receptor 1; experiment: Agonist activity at human GPR40 expressed in CHOK1 cells assessed as fold increase in calcium flux at 10 uM by fluorescence assay relative to control; type: functional, cell-based; settings: CHO-K1; outline: as §1
[6] = target: T1, Free fatty acid receptor 1; experiment: Agonist activity at human GPR40 expressed in CHOK1 cells by fluorescence assay; type: functional, cell-based, CHO-K1; outline: as §1
[7] = target: T1, Free fatty acid receptor 1; experiment: Agonist activity at human GPR40 expressed in CHOK1 cells assessed as maximal response at 10 uM by fluorescence assay relative to linoleic acid; type: functional, cell-based; settings: CHO-K1; outline: as §1
HIT-T15 = experiment: Induction of insulin secretion in Syrian golden hamster HIT-T15 cells at 10 uM; type: functional, cell-based; settings: Mesocricetus auratus
Outline: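 HIT-T15 hamster pancreatic cells treated with 10 µM compound; insulin secretion measured, with linoleic acid as reference.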

[8] = target: T1, Free fatty acid receptor 1; experiment: Activation at GPR40 expressed in HEK293 cells at 100 uM by calcium mobilization-based FLIPR assay; type: functional, cell-based
[9] = target: T1, Free fatty acid receptor 1; experiment: Agonist activity at GPR40 at 100 uM; type: functional
[10] = target: Free fatty acid receptor 1 (Mus musculus, UniProt Q76JU9); experiment: Agonist activity at mouse GPR40 expressed in HEK293 cells; type: functional, cell-based
Chain of Free fatty acid receptor 1 (Mus musculus, UniProt Q76JU9) (Q76JU9 whole entry): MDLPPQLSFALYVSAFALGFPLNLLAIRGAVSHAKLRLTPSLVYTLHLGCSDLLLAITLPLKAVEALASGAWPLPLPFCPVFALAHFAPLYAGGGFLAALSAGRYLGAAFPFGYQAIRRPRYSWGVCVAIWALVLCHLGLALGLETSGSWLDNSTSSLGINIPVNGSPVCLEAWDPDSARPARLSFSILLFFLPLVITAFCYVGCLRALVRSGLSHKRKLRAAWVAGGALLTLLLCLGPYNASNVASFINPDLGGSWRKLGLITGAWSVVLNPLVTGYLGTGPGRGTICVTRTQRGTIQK

T1 sequence (O14842 whole entry): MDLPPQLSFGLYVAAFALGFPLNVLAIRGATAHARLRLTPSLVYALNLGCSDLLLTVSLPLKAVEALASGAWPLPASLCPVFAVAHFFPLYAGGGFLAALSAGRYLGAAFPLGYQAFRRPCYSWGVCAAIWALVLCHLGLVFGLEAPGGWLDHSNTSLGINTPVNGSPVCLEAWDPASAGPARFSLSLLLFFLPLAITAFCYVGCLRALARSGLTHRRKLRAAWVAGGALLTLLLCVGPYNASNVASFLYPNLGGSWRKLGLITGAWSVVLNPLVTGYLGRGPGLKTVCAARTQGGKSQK

| Structure (SMILES) | Activity [3] | Activity [4] | fold change (FC) [5] | further results |
| --- | --- | --- | --- | --- |
| O=C(O)[C@H]1[C@@H]2Oc3cc(Oc4ccc(C(F)(F)F)cc4Cl)ccc3[C@@H]21 |  |  |  | EC50 [1]: 0.1 nM |
| Cc1cccc(C)c1-c1cccc(COc2ccc(Cn3oc(=O)[nH]c3=O)cc2)c1 |  |  |  | EC50 [2]: 260 nM |
| CCCCCCCCCCCCCCCCCC(=O)c1c(O)cc(O)c(C(=O)CCCCCCCCCCCCCCCCC)c1O | inactive | inactive | 1.19 |  |
| CCCCc1c(O)c(C(=O)CC(C)C)c(O)c(C(=O)CC(C)C)c1O | Active |  | 2.12 | EC50 [6]: 970 nM; Activity [7]: 84.5% |
| CCCCOc1cc(O)c(C(=O)CC(C)C)c(OCCCC)c1C(=O)CC(C)C | inactive | inactive | 1.46 |  |
| CCCCCCCCCCCCCCCC(=O)c1c(O)cc(O)c(C(=O)CCCCCCCCCCCCCCC)c1O | inactive | inactive | 1.02 |  |
| CCCCOc1ccc(C)cc1-c1ccc(COc2ccc3c(c2)CCC[C@H]3CC(=O)O)cc1 |  |  |  | EC50 [1]: < 100 nM |
| O=C(O)CCc1ccc2oc(Nc3cccc(Cl)c3Cl)nc2c1 |  |  |  | Activity [8]: 111% |
| CCCCOc1cc(OCCCC)c(C(=O)CC(C)C)c(O)c1C(=O)CC(C)C | inactive | inactive | 1.35 |  |
| O=C(O)CCCCCCCNc1ncc(-c2ccccc2)c(-c2ccccc2)n1 |  |  |  | Activity [8]: 104% |
| CC#CC(CC(=O)O)c1ccc(OC2CCc3cc(-c4cccs4)ccc32)cc1 (stereo unspecified) |  |  |  | EC50 [2]: 10 nM |
| O=C(O)CCc1ccc(OCc2ccc(CC(CCc3ccccn3)c3nc(-c4ccccc4)cs3)cc2)cc1 (stereo unspecified) |  |  |  | EC50 [2]: 19 nM |
| CCCCC/C=C\C/C=C\CCCCCCCC(=O)O [LINOLEIC ACID] | Active |  | 2.55 | EC50 [6]: 540 nM; EC50 [2]: 540 nM |
| Cc1cc(OCC2(C)COC2)cc(C)c1-c1cccc(COc2ccc(C3CC3C(=O)O)cc2)c1 (stereo unspecified) |  |  |  | Activity [9]: 119% |
| CC(C)CC(=O)c1c(O)c(Cc2c(O)c(C(=O)CC(C)C)c(O)c(C(=O)CC(C)C)c2O)c(O)c(C(=O)CC(C)C)c1O | inactive | inactive | 1.11 |  |
| CCCCCCCCC1SC(=O)NC1=O (stereo unspecified) |  |  |  | EC50 [10]: 7940 nM |

Continued, in another order:

| Activity [3] | Activity [4] | fold change (FC) [5] | Structure (SMILES) | further results |
| --- | --- | --- | --- | --- |
| inactive | inactive | 1.02 | CC(C)CC(=O)c1c(O)cc(OCCO)c(C(=O)CC(C)C)c1O |  |
| inactive | inactive | 1.21 | CCCCCCCC(=O)c1c(O)cc(O)c(C(=O)CCCCCCC)c1O |  |
| Active |  | 1.89 | CC(C)CC(=O)c1c(O)cc(O)c(C(=O)CC(C)C)c1O | EC50 [6]: 6000 nM; Activity (HIT-T15): Active; Activity [7]: 102% |
| inactive | inactive | 1 | CC(C)CC(=O)c1c(O)cc(O)c(C(=O)CCCC(=O)O)c1O |  |
| Active |  | 2.31 | CC(C)C(=O)c1c(O)cc(O)c(C(=O)C(C)C)c1O | EC50 [6]: 8000 nM; Activity (HIT-T15): Active; Activity [7]: 88.7% |
| inactive | inactive | 1 | O=C(O)CCCC(=O)c1c(O)cc(O)cc1O |  |
| inactive | inactive | 1.02 | CCCCOc1cc(O)c(C(=O)CC(C)C)c(O)c1C(=O)CC(C)C |  |
| inactive | inactive | 1.12 | CC(C)CC(=O)c1c(O)cc(O)cc1O |  |
| Active |  | 2.33 | CCCCCCCCCCCC(=O)c1c(O)cc(O)c(C(=O)CCCCCCCCCCC)c1O [DIDODECANOYLPHLOROGLUCINOL] | EC50 [6]: 70 nM; Activity (HIT-T15): Active; Activity [7]: 100% |
| inactive | inactive | 1.01 | O=C(/C=C/C(=O)c1c(O)cc(O)cc1O)c1c(O)cc(O)cc1O |  |
| inactive | inactive | 1.21 | O=C(CCl)c1c(O)cc(O)c(C(=O)CCl)c1O |  |
